Screening data as filed in PubChem BioAssay.
Rows were chosen to be rich in hits. Some 3% of all compounds tested hit in one or more screens of this group.
5HT1a ag: agonists of human 5-HT1a serotonin receptor | P08908 | CHO 5-HT1a Ga15 NFAT-bla reporter, FRET ratio; 0% basal, 100% maximal reference agonist | activation, % at 10 µM | 0.56% of 65,000 active | AID 567;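 active means activation above the screen-wide mean activation plus 3 SD, cut at about 19% in these data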
Target sequence (P08908 whole entry, looked up): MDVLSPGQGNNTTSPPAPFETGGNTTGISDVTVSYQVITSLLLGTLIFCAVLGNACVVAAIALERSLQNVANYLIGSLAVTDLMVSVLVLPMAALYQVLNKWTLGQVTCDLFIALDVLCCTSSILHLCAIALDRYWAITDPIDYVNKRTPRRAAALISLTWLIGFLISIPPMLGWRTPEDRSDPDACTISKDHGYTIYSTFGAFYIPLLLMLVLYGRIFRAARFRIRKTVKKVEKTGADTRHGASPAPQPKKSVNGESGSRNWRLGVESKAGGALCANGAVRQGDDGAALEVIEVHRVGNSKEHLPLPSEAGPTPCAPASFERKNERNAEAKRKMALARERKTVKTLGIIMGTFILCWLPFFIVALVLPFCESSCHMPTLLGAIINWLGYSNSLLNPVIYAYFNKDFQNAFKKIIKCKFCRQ
S1P3 agonist: agonists of human S1P3 receptor | Q99500 | S1P3 NFAT-BLA reporter cells, agonism, FRET ratio; relative to 1 µM S1P, basal subtracted | activation, % at 4.5 µM | 0.1% of 60,000 active | AID 373;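 active means activation above the screen-wide mean plus 3 SD, cut at about 4.5% in these data, passing the limit was not always enough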
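Assay system: stable CHO line with human S1P3, Gα16, NFAT-BLA reporter; Detection: FRET β-lactamase substrate fluorescence, excitation 405 nm, 460/535 nm emission ratio, background-subtracted; Read-out: percent activation versus median 1 µM S1P response, basal-subtracted, per plate; Incubation: cells plated overnight, compound 4 h 37 °C, substrate 2 h RT.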
HTR1E agonist: agonists of human 5-HT1E serotonin receptor; activation, % at 6 µM; AID 574; P28566; 0.69% of 65,000 active; CHO 5-HT1E Ga15 NFAT-bla reporter, FRET; 0% DMSO wells, 100% control agonist wells;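 active means activation above a set limit, the screen-wide mean activation plus 3 SD, cut at about 8.5% in these data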
5-HT1A blocker: antagonists of human 5-HT1a serotonin receptor | P08908 | CHO 5-HT1a Ga15 NFAT-bla reporter, antagonist mode | inhibition, % at 10 µM | 0.68% of 62,000 active | AID 612;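 active means inhibition above the mean of all tested compounds plus 3 SD, cut at about 43% in these data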;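 further: receptor stimulated by 5-CT agonist at 100 nM near EC80; beta-lactamase reporter measured by ratiometric fluorescence of a cleavable substrate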
S1P1 ag pot: activates or potentiates agonism at human S1P1 receptor | P21453 | S1P1 CRE-bla cells, forskolin, beta-lactamase FRET, potentiator mode; S1P1 agonist co-added at EC20, 2 nM; 100% = saturating reference agonist, 0% = basal | activation, % at 9.5 µM | 0.57% of 56,000 active | AID 449;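 active means activation above a cutoff set at the mean activation of all tested compounds plus 3 SD, cut at about 54% in these data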;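 further: forskolin at 4 µM as EC80 and the EC20 agonist is SEW2871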
5HT1E antag: antagonists of human 5-HT1E serotonin receptor; P28566; CHO 5-HT1E Ga15 NFAT-bla reporter, FRET, antagonist; inhibition, % at 6 µM; 0.99% of 65,000 active; AID 571;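 active means inhibition above a set limit, the mean inhibition across every tested compound plus 3 SD, cut at about 29% in these data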;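 further: signal is the 460 over 535 nm emission ratio of beta-lactamase substrate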
Large screens that a line does not name were inactive.

CCOC(=O)c1nnn(-c2nonc2N)c1CSc1ccc(C)cc1	none
CCOC(=O)c1ccccc1NC(=O)c1cn(CC)c2nc(C)ccc2c1=O	none
COC(=O)c1cc(C(=O)OC)cc(S(=O)(=O)Nc2ccc(Cl)c(N)c2)c1	none
CC1Oc2ccccc2N(CC(=O)N2CCc3ccccc32)C1=O (centres undefined)	none
O=C(CN1C(=O)NC2(CCCc3ccccc32)C1=O)N1CCc2ccccc2C1 (centres undefined)	none
CCn1c(SCc2ccc(C(=O)OC)o2)nc2sc3c(c2c1=O)CCCC3	HTR1E agonist 9.3
CC(=O)N1CCCc2cc(S(=O)(=O)NC(C(=O)NC(C)c3ccccc3)C(C)C)ccc21 (centres undefined)	none
Cc1cc(NC(=O)CSc2nc(-c3cccs3)cc(C(F)(F)F)n2)no1	5HT1E antag 59.3
c1ccc(CNC2=NCCCCC2)cc1	HTR1E agonist 13
Cc1ccc(S(=O)(=O)N(C)Cc2ccc(-c3nnco3)cc2)cc1	none
CCCCOc1ccc(C2C3CN(C(=O)OCC)CC=C3C(C#N)=C(N)C2(C#N)C#N)cc1OC (centres undefined)	5HT1a ag 46
O=C(OC1CCOC1=O)c1cncc(Br)c1 (centres undefined)	HTR1E agonist 43
COc1cc(NC(=O)c2cccc3c2C(=O)N(Cc2cccnc2)C3)cc(OC)c1OC	5HT1E antag 29.8
COc1ccc(CN2CCN(c3ccccn3)CC2)c(OC)c1	HTR1E agonist 11
CCOc1ccccc1NC(=O)CSc1nccn1-c1ccccc1	none
Cc1nn(Cc2ccc(Cl)c(Cl)c2)c(C)c1NC(=O)c1cc(-c2ccco2)on1	S1P1 ag pot 96
CN(Cc1cccs1)S(=O)(=O)c1cccs1	none
COc1cccc2cc(C(=O)NCC3CCCO3)c(=O)oc12 (centres undefined)	none (no result: S1P3 agonist, S1P1 ag pot)
Cc1ccccc1Cn1nc(C)c(NC(=O)c2noc3c2CCc2ccccc2-3)c1C	none
Cc1ccc(Nc2nc(N3CCOCC3)nc(N3CCOCC3)n2)cc1	none
COC(=O)Cc1c[nH]c2ccc(OCC(O)CNC(C)C)cc12 (centres undefined)	none
CC(C)c1nc2cc3ccccc3cc2[nH]1	none (no result: S1P3 agonist, S1P1 ag pot)
C=CCN(C(=O)CNC(=O)c1ccco1)C(C(=O)NC1CCCCC1)c1ccc(OC)cc1OC (centres undefined)	none
Clc1ccc(Cn2ncc3c(N4CCCCC4)ncnc32)cc1	5HT1E antag 34
c1csc(-c2csc3nc(CN4CCOCC4)nc(NCc4ccc5c(c4)OCO5)c23)c1	5-HT1A blocker 52
COC(=O)Nc1nc2ccc(C(=O)c3ccccc3)cc2[nH]1	5HT1E antag 75 (no result: 5-HT1A blocker)
Cc1ccc(Cn2c(SCc3cccnc3)nc3c2c(=O)n(C)c(=O)n3C)cc1	5HT1a ag 29.5
Cc1[nH]c2ccc(Br)cc2c(=O)c1CN1CCCCC1	5HT1a ag 104.3
COC(=O)c1ccc(OCC2c3cc(OC)c(OC)cc3CCN2C(=O)c2ccco2)cc1 (centres undefined)	5HT1E antag 36.2 (no result: S1P3 agonist, S1P1 ag pot)
CCOC(=O)c1nn(-c2ccccc2)c(C#N)c1NC(=O)c1nn(CC)cc1Br	5HT1E antag 54
N#Cc1nc(-c2cccs2)oc1NCCc1ccccc1	5HT1E antag 36 (no result: 5-HT1A blocker)
COCCn1c(SCC(=O)N2CCN(c3ccccc3)CC2)nc2c(c1=O)SC(C)C2 (centres undefined)	none
CCCNC(=O)Nc1cc(C)on1	5HT1a ag 257
Cc1ccc(C2C3CN(C(C)C)CC=C3C(C#N)=C(N)C2(C#N)C#N)cc1 (centres undefined)	5HT1a ag 32 (no result: 5-HT1A blocker)
CCCCn1c(NC(=O)c2ccccc2)c(C#N)c2nc3ccccc3nc21	none
N#CCCn1c2ccccc2c2nc3ccccc3nc21	5HT1E antag 38
COc1ccc(-c2nnc3ccc(SCC(=O)N4CCCCC4)nn23)cc1OC	none
COc1ccc(COC(=O)C2=C(C)NC(=O)NC2c2ccc(O)c(OC)c2)cc1 (centres undefined)	none
COc1ccc(CNC(=O)C2CCCN2S(=O)(=O)c2ccccc2)cc1 (centres undefined)	none
COc1cccc(CNCc2ccccn2)c1OC	HTR1E agonist 11
COc1ccc(-c2nnc(SCC(=O)Nc3cc(C)on3)n2C)cc1OC	none
CC1=CC(C)(C)Nc2ccc(OC(=O)CN3C(=O)CCC3=O)cc21	none
CC1(C)CC(=O)C(C=Nc2ccccc2)=C(O)C1	none
Cc1ccc(-n2ncc3c(NCCCN4CCCC4=O)ncnc32)c(C)c1	none (no result: 5-HT1A blocker)
CCOC(=O)CN1C(=O)C(C)(C)Oc2ccc(C(=O)Nc3ccccc3OC)cc21	S1P1 ag pot 90
COc1ccc(-c2cc(C(=O)N3CCN(C(c4ccccc4)c4ccccc4)CC3)no2)cc1	5-HT1A blocker 44
COc1ccc(NC(=O)C(NS(=O)(=O)c2ccc3c(c2)CCCN3C(C)=O)C(C)C)c(OC)c1 (centres undefined)	HTR1E agonist 16.6
CC1CCCC(NC(=O)c2ccc(CNc3c(N4CCCC4)c(=O)c3=O)cc2)C1C (centres undefined)	none
Cc1cc(NC(=O)CCCS(=O)(=O)c2nc(-c3cccs3)cc(C(F)(F)F)n2)no1	5-HT1A blocker 97.7, 5HT1E antag 30.5
CCOC(=O)C1CCN(c2ncnc3c2cnn3-c2ccc(Cl)cc2)CC1	none (no result: 5-HT1A blocker)
Cc1nc(SCc2ccccc2C)n[nH]1	none
Cc1noc(C)c1S(=O)(=O)NCc1ccc2c(c1)OCO2	none
COc1cc(NC(=O)C2CCCCC2)c(OC)cc1NC(=O)CN1CCCCC1	none
CC1(C)CC(=O)c2cc(OCC(=O)NCCCN3CCN(c4ccccc4F)CC3)ccc2O1	HTR1E agonist 9.6
CCn1c2ccccc2c2nnc(SCc3ccccc3)nc21	5HT1E antag 33
O=C(c1ccc(Cl)cc1)c1ccc(OCC(O)CN2CCOCC2)cc1 (centres undefined)	HTR1E agonist 9.1
CCn1nnc(-c2ccccc2NC(=O)c2ccc(-n3cnnn3)cc2)n1	none
COc1ccc(NC(=O)Cn2cccc2)cc1Cl	5HT1a ag 141
N=C1C(c2ccccc2)=C(O)CN1c1ccc2c(c1)OCO2	none
